# Screening data (PubChem BioAssay)
# miR122 inh: inhibitors of miR-122 in Huh7 cells; 340,000 compounds, 0.3% hits; activation (reporter increase), % at 12.5 µM; Huh7 miR-122 Renilla luciferase sensor, 48 h; neutral wells = 0, positive control = 100;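 active means mean replicate activation score at least 90 and every replicate individually at or above 90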;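 further: higher luciferase means less miR-122 activity so hits act as miR-122 inhibitors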
# SR-BI uptake up: activators of SR-BI mediated HDL lipid uptake; CHO ldlA[mSR-BI] cells, DiI-HDL uptake fluorescence, 3 h; 100 = double the neutral-control signal; 320,000 compounds, 0.096% hits; activation, % at 12.5 µM;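 active means mean replicate activation of at least 60% and every replicate at or above 60%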
#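 material = CHO ldlA[mSR-BI] cells | medium = Ham's F12 with 0.5% BSA, HEPES 25 mM, pH 7.4 | reagent = fluorescent DiI-HDL, 10 µg/mL final | compound dosing = single-point compound dose | incubation = 3 h, 37 °C | measured by = bottom-read fluorescence, 550/595 nm | measure = HDL uptake via cellular fluorescence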
# ARNT TACC3 PPI: ARNT/TACC3 interaction disruption; Q9Y6A5; AlphaScreen His-ARNT PAS-B/GST-TACC3 binding, luminescence; TACC3 fragment carries E629A point mutation; inhibition, % at 9.99 µM; 390,000 compounds, 0.66% hits; AID 623870;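 active means mean inhibition of replicates at least 50% and at least half of replicates each reaching 50%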
# CAL PDZ FP-1: inhibitors of human CAL PDZ peptide binding; Q9HD26; purified CAL PDZ, TMR-peptide fluorescence polarization, 1 h; inhibition, % at 24.9 µM; 300,000 compounds, 0.92% hits;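 active means mean inhibition of at least 30% with at least half of replicates also reaching 30%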
# CAL PDZ FP-2: blocks peptide binding to human CAL PDZ domain | inhibition, % at 20 µM | 330,000 compounds, 0.02% hits | purified CAL PDZ, TMR-peptide fluorescence polarization, 1 h | Q9HD26;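 active means highest replicate inhibition of at least 40%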
#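 Material: tagged CAL PDZ protein CerCALP, purified; buffer or medium: sodium phosphate/NaCl buffer pH 7.4 with TCEP, IgG, Thesit; also added: fluorescent TMR peptide probe; schedule: 1 h incubation at room temperature before polarization reading; technique: fluorescence polarization from S- and P-plane intensities, G-factor corrected; control set: unlabelled peptide and DMSO controls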
# SR-BI HDL uptake: mouse SR-BI HDL lipid transfer inhibition; Q61009; ldlA[mSR-BI] CHO cells, DiI-HDL uptake fluorescence, 3 h; inhibition, % at 12.5 µM; 320,000 compounds, 0.96% hits;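 active means mean replicate inhibition of at least 70% and a set share of replicates each scoring 70 or more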
# Target sequence (Q61009 whole entry, looked up): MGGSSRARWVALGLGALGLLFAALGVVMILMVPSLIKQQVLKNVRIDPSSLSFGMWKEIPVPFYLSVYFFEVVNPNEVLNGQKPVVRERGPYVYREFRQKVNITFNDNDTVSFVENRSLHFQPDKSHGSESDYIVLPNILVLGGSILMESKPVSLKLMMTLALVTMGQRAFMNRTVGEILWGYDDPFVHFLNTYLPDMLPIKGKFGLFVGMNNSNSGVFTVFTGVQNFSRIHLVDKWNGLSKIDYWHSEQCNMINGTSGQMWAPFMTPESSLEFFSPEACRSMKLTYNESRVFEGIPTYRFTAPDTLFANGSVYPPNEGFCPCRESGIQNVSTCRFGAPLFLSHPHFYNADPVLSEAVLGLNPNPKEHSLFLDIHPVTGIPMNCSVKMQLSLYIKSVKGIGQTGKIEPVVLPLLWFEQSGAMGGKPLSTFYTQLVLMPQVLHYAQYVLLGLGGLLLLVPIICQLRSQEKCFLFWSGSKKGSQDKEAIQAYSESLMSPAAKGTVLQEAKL
# A number is an active result; 0 = inactive; ? = inconclusive; - = no result given; [ ] = remark or other dose. Most compounds without a hit are left out; they make up all but 2.1% or so of the library.
SMILES,miR122 inh,SR-BI uptake up,ARNT TACC3 PPI,CAL PDZ FP-1,CAL PDZ FP-2,SR-BI HDL uptake
COc1ccc(NS(=O)(=O)c2ccc3oc(=S)[nH]c3c2)cc1,-,-,0,31,0,-
O=C1CCCCCC1C1(O)C(=O)Nc2ccc(Br)cc21 (stereo not drawn),0,0,0,57,0,0
COc1ccc(S(=O)(=O)N(C)C[C@@H]2OCCCC[C@@H](C)Oc3ccc(NS(=O)(=O)c4ccc(F)cc4)cc3C(=O)N([C@@H](C)CO)C[C@H]2C)cc1,0,-,0,-,-,-
O=C(CSc1nnc(CNC(=O)c2ccc(F)cc2)o1)NCc1ccccc1,0,0,0,0,0,0
CCC(=O)Nc1nnc(-c2ccccn2)o1,-,0,48,0,0,0
CC(C)CNC(=O)CC1Nc2ccccc2NC1=O (stereo not drawn),-,0,0,95,-,0
CN(C)c1ccc(C2N3CC4(C)CN2CC(C)(C3)C4O)cc1 (stereo not drawn),0,0,0,0,0,0
COc1ccc(NC(=O)N[C@@H]2CC[C@H](CCNC(=O)c3cc(Cl)cc(Cl)c3)O[C@H]2CO)cc1,-,-,0,-,-,-
O=C(Oc1c(CN2CCOCC2)cc(Cl)c2cccnc12)c1ccccc1F,-,0,66,0,0,0
O=[N+]([O-])c1cc([N+](=O)[O-])c2c(=Nc3ccccc3)n(-c3ccccc3)n(O)c2c1,-,0,0,-,0,74.9
Nc1c(C(=O)OCC(=O)Nc2cccc([N+](=O)[O-])c2)[nH]c(=O)[nH]c1=O,0,0,16.4,-,0,0
COc1ccc(C2=Nn3c(nnc3-c3ccccn3)SC2)cc1,0,0,82.4,-,0,0
O=C(C[C@@H]1CC[C@@H](NC(=O)CC2CC2)[C@@H](CO)O1)NCc1ccc(Cl)cc1,-,-,0,-,-,-
Cc1ccc(S(=O)(=O)Nc2cc(C)c(O)c(S(=O)(=O)c3ccc(C)cc3)c2)cc1,139.6,0,0,0,0,0
CCCCNC(=S)N1CCN(C(c2ccccc2)c2ccccc2)CC1,-,0,0,44.7,0,0
Cc1ccc(S(=O)(=O)N(C(=O)c2ccncc2)c2ccc(OC(=O)c3ccncc3)c3ccccc23)cc1,-,430,0,0,0,0
CC(=O)Nc1ccc2nc(-c3cccn3C)[nH]c2c1,0,0,0,35,0,0
N/C(=N\OC(=O)c1ccc2c(c1)OCO2)c1ccncc1,0,0,0,48,0,0
CCOC(=O)C1=C(C)NC(C)=C(C(=O)OCC)C1c1ccc(C)o1,-,0,0,74,0,0
CO[C@H]1CN(C)C(=O)c2cc(NC(C)=O)ccc2OC[C@H](C)N(Cc2cccnc2)C[C@@H]1C,0,-,0,-,-,-
COc1ccc(S(=O)(=O)Nc2ccc(C)c(S(=O)(=O)N3CCOCC3)c2)cc1[N+](=O)[O-],98,0,0,0,0,0
CN1C(=O)c2cc(NC(=O)c3ccc(F)c(F)c3)ccc2OC[C@@H]2O[C@H](CC(=O)O)CC[C@@H]21,0,-,0,-,-,-
COc1ccc(/C(C)=N/NC(=O)c2ccncc2)cc1,0,0,46.9,0,0,0
Nc1nc(-c2ccccc2)cn1N,0,0,48.3,0,0,0
COc1cc(OC)cc(C(=O)OC(C)C(=O)NC2CCCc3ccccc32)c1 (stereo not drawn),0,0,0,61,0,0
SMILES,miR122 inh,SR-BI uptake up,ARNT TACC3 PPI,CAL PDZ FP-1,CAL PDZ FP-2,SR-BI HDL uptake
COc1cccc(-n2c(CCn3nc(C)c([N+](=O)[O-])c3C)n[nH]c2=S)c1,-,0,0,0,0,0
O=C(COC(=O)c1cncc(Br)c1)Nc1nnc(-c2ccccc2)o1,0,0,0,0,0,0
CC(C)NC(=O)N(C)C[C@H]1Oc2ccc(NS(=O)(=O)c3cccs3)cc2C(=O)N([C@@H](C)CO)C[C@@H]1C,0,-,-,-,-,-
Oc1ccccc1-c1nc(NCc2cccnc2)c2ccccc2n1,0,0,0,0,0,0
COc1ccc(NC(=O)N(C)C[C@H]2OCCCC[C@H](C)Oc3ccc(NC(=O)Nc4cccc5ccccc45)cc3C(=O)N([C@H](C)CO)C[C@H]2C)cc1,0,-,0,-,-,-
Clc1cc2cccnc2c2ncccc12,0,0,106.3,0,0,0
Cc1ccc(SCC(=O)Nc2ccccc2N2CCOCC2)cc1,0,0,0,48,0,0
Cc1nnc(NS(=O)(=O)c2ccc(N)cc2)s1,0,0,0,0,0,0
O=[N+]([O-])c1ccc(O)c2ncccc12,0,0,55.6,0,0,0
CCOc1ccc(/C=C/C(=O)N(CC)CC(=O)Nc2ccc3c(c2)OCCO3)cc1OC,-,0,0,0,0,?
Cc1ccc(C(=O)CCC(=O)NC2CCCC(C)C2C)cc1 (stereo not drawn),0,0,0,90,0,0
Cc1cc(C)cc(NC(=S)N=Nc2c(O)n(C)c3ccc(S(=O)(=O)N4CCOCC4)cc23)c1,0,0,0,0,0,87
CCN(CC)S(=O)(=O)c1ccc(NC(=O)c2ccc(Cl)nc2)cc1,0,0,0,0,0,76
Cc1cccc(S(=O)(=O)N2C[C@H]3[C@@H](c4ccccc42)[C@@H](CO)N3Cc2ccccn2)c1,0,-,0,-,-,-
COC(=O)C[C@@H]1CC[C@@H](NC(=O)c2ccccc2)[C@@H](CO)O1,-,-,0,-,-,-
CCOc1ccc(/C=N/NC(=O)Cc2csc(Nc3cccc(C(F)(F)F)c3)n2)c(OCC)c1,-,0,0,0,0,81
Cc1cccc(N2CCN(C(=O)C3(S(=O)(=O)c4ccc(Cl)cc4)CC3)CC2)c1C,0,-,49.7,0,0,-
Cc1cc(C)nc(NC(=O)Cc2ccc(Cl)cc2)c1,0,0,0,33,0,0
COc1cc(/C=C/c2ccc3cccc(O)c3n2)cc(Br)c1OC,-,0,0,0,0,82
O=C(NCc1ccccc1Cl)C1CCCN1S(=O)(=O)c1ccccc1F (stereo not drawn),0,0,0,0,0,0
O=C(NCCCc1ccncc1)C1CCC(=O)N(Cc2ccc(Cl)cc2)C1 (stereo not drawn),0,0,0,71.9,0,0
C[C@H]1CN([C@@H](C)CO)C(=O)Cc2cc(NC(=O)Nc3ccc4c(c3)OCO4)ccc2O[C@H]1CN(C)C(=O)Nc1cccc2ccccc12,0,-,-,-,-,-
O=C(N/N=C/c1cc2c3c(c1O)CCCN3CCC2)c1ccccc1O,-,0,-,0,0,140
CNC[C@@H]1Oc2c(NS(=O)(=O)c3cccs3)cccc2C(=O)N([C@H](C)CO)C[C@@H]1C,0,-,0,-,-,-
COc1ccc(C(=O)N[C@H](C(=O)Nc2nc3ccccc3[nH]2)C(C)C)cc1,117,0,0,0,0,0
Cn1cnc(S(=O)(=O)N2CCCCN3[C@H](CO)[C@H](c4ccc(C#CC5CC5)cc4)[C@H]3C2)c1,0,-,-,-,-,-
